Data published in ChEMBL document CHEMBL1157856, “Novel quinoline and naphthalene derivatives as potent antimycobacterial agents” (2010).

Key:
Assay type in all cases: functional
[1] = tested on: Mycobacterium tuberculosis; experiment: Antimycobacterial activity against Mycobacterium tuberculosis H37Rv at 6.25 ug/ml by BACTEC 460; details: for inhibition at 6.25 µg/mL: Mycobacterium tuberculosis, H37Rv
[2] = tested on: U-937; experiment: Cytotoxicity against human U937 cells assessed as cell viability at 10 ug/ml after 24 hrs by MTT assay; details: U-937, 24 h, read-out: Activity
In short: (§1)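 U937 human monocytic cells seeded at 1 × 10⁵ cells/mL and allowed to adhere for 1 h at 37 °C under 5% CO₂. Non-adherent cells were rinsed off with RPMI 1640. Adherent cells were exposed in triplicate to compound, medium alone (live control) or 3% Tween 20 (dead control). MTT (5 mg/mL stock in PBS) was added for 3 h at 37 °C. Formazan was dissolved in 0.4 M HCl/isopropanol and A600 read. Values given as percent viability.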

[3] = tested on: U-937; experiment: Cytotoxicity against human U937 cells assessed as cell viability at 1 ug/ml after 24 hrs by MTT assay; details: U-937, 24 h, read-out: Activity; in short: as §1
[4] = tested on: U-937; experiment: Cytotoxicity against human U937 cells assessed as cell viability at 10 ug/ml after 72 hrs by MTT assay; details: U-937, 72 h, read-out: Activity; in short: as §1
[5] = tested on: U-937; experiment: Cytotoxicity against human U937 cells assessed as cell viability at 1 ug/ml after 72 hrs by MTT assay; details: U-937, 72 h, read-out: Activity; in short: as §1

Row | Structure (SMILES) | inhibition at 6.25 µg/mL [1] [%] | other results
1 | Cc1cc(C(OCC(O)Cn2cccn2)c2ccncc2)c2cc(Br)ccc2n1 (stereo unspecified) | 9 | 
2 | COc1cccc(N2CCN(CC(O)COC(c3ccccc3)c3cccc4ccccc34)CC2)c1 (stereo unspecified) | 99 | viability at 10 µg/mL [2]: 82%; viability at 1 µg/mL [3]: 100%; viability at 10 µg/mL [4]: 63%; viability at 1 µg/mL [5]: 100%
3 | OC(COC(c1ccccc1)c1cccc2ccccc12)CN1CCN(c2ccc(Cl)c(Cl)c2)CC1 (stereo unspecified) | 4 | 
4 | OC(COC(c1ccccc1)c1cccc2ccccc12)CN1CCN(c2ccc(Cl)cc2)CC1 (stereo unspecified) | 5 | 
5 | OC(COC(c1ccccc1)c1cccc2ccccc12)CN1CCN(c2cccc(C(F)(F)F)c2)CC1 (stereo unspecified) | 11 | 
6 | Cc1cc(C(OCC(O)CN2CCN(c3ccccn3)CC2)c2ccncc2)c2cc(Br)ccc2n1 (stereo unspecified) | 4 | 
7 | OC(COC(c1ccccc1)c1cccc2ccccc12)CN1CCN(c2ccccn2)CC1 (stereo unspecified) | 23 | 
8 | Cc1cc(C(OCC(O)CN(C)CCO)c2ccncc2)c2cc(Br)ccc2n1 (stereo unspecified) | 13 | 
9 | OC(COC(c1ccccc1)c1cccc2ccccc12)CN1CCN(Cc2ccccc2)CC1 (stereo unspecified) | 91 | viability at 10 µg/mL [2]: 77%; viability at 1 µg/mL [3]: 77%; viability at 10 µg/mL [4]: 74%; viability at 1 µg/mL [5]: 71%
10 | Cc1cc(C(OCC(O)CNc2nnn[nH]2)c2ccncc2)c2cc(Br)ccc2n1 (stereo unspecified) | 20 | 
11 | Cc1cc(C(OCC(O)CNc2ncn[nH]2)c2ccncc2)c2cc(Br)ccc2n1 (stereo in doubt; 12) [1-(1H-1,2,4-TRIAZOL-5-YLAMINO)-3-((6-BROMO-2-METHYLQUINOLIN-4-YL)(PYRIDIN-4-YL)METHOXY)PROPAN-2-OL (STRUCTURAL MIX)] | 22 | 
12 | Cc1cc(C(OCC(O)Cn2ccnc2)c2ccncc2)c2cc(Br)ccc2n1 (stereo unspecified) | 7 | 
13 | Cc1cc(C(OCC(O)Cn2ccc(C)n2)c2ccncc2)c2cc(Br)ccc2n1 (stereo unspecified) | 8 | 
14 | COc1ccccc1N1CCN(CC(O)COC(c2ccccc2)c2cccc3ccccc23)CC1 (stereo unspecified) | 90 | viability at 10 µg/mL [2]: 81%; viability at 1 µg/mL [3]: 81%; viability at 10 µg/mL [4]: 62%; viability at 1 µg/mL [5]: 64%
15 | Cc1cc(C(OCC(O)CNc2ncn[nH]2)c2ccncc2)c2cc(Br)ccc2n1 (stereo in doubt; 13) [1-(1H-1,2,4-TRIAZOL-5-YLAMINO)-3-((6-BROMO-2-METHYLQUINOLIN-4-YL)(PYRIDIN-4-YL)METHOXY)PROPAN-2-OL (STRUCTURAL MIX)] |  | inhibition (INH) [1]: 15%
16 | Cc1cc(C(OCC(O)Cn2cncn2)c2ccncc2)c2cc(Br)ccc2n1 (stereo unspecified) | 10 | 
17 | COCCNCC(O)COC(c1ccncc1)c1cc(C)nc2ccc(Br)cc12 (stereo unspecified) | 19 | 
18 | Cc1cc(C(OCC(O)CNCCN)c2ccncc2)c2cc(Br)ccc2n1 (stereo unspecified) | 5 | 
19 | OC(COC(c1ccccc1)c1cccc2ccccc12)CN1CCN(c2ccc(F)cc2)CC1 (stereo unspecified) | 14 | 
20 | OC(COC(c1ccccc1)c1cccc2ccccc12)CN1CCN(C(c2ccccc2)c2ccccc2)CC1 (stereo unspecified) | 98 | viability at 10 µg/mL [2]: 74%; viability at 1 µg/mL [3]: 93%; viability at 10 µg/mL [4]: 70%; viability at 1 µg/mL [5]: 79%
